Assay [1] deals with Mycobacterium tuberculosis. Put plainly: Antimicrobial activity against Mycobacterium tuberculosis Haarlem 9532/03 harboring thyA Thr202Ala single nucleotide polymorphism grown in Lowenstein-Jensen medium. The class given is functional. The procedure, abridged: (§1)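 PAS MIC by conventional susceptibility testing on Löwenstein-Jensen medium at 0.063, 0.13, 0.25, 0.5 and 1.0 mg/liter PAS. Strains were drawn from the reference collection and cultivated at the Borstel Supranational Reference Laboratory.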

In assay [2] the test system is Mycobacterium tuberculosis. Nature of the assay: Antimicrobial activity against Mycobacterium tuberculosis LAM 7968/03 harboring thyA Thr202Ala single nucleotide polymorphism grown in Lowenstein-Jensen medium. It is filed as functional. The procedure, abridged:
as §1

Assay [3] concerns Mycobacterium tuberculosis. Nature of the assay: Antimicrobial activity against Mycobacterium tuberculosis Haarlem 9532/03 harboring thyA Thr202Ala single nucleotide polymorphism grown in 7H9 broth assessed as decrease in bacterial growth at 0.125 to 2 ug/ml by spectrophotometry. It is filed as functional, organism-based. The procedure, abridged: (§2)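 PAS growth curves in 7H9 broth with OADC (10%) and Tween 80 (0.05%), 37°C, rolling device. PAS was added at OD600 0.1 to 0, 0.13, 0.25, 0.5, 1.0 and 2.0 mg/liter. OD600 was read daily for 9 consecutive days, in triplicate. Curves are means of three independent experiments.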

Assay [4] deals with Mycobacterium tuberculosis. Put plainly: Antimicrobial activity against Mycobacterium tuberculosis Beijing 1934/03 harboring thyA Thr202Ala single nucleotide polymorphism grown in 7H9 broth assessed as decrease in bacterial growth at 0.125 to 2 ug/ml by spectrophotometry. The class given is functional, organism-based. The gist of the method:
as §2

Assay [5] has as its system Mycobacterium tuberculosis. Nature of the assay: Antimicrobial activity against Mycobacterium tuberculosis H37Rv 9679/00 harboring thyA Thr202Ala single nucleotide polymorphism grown in 7H9 broth assessed as decrease in bacterial growth at 0.125 to 2 ug/ml by spectrophotometry. It is filed as functional, organism-based. The gist of the method:
as §2

Assay [6] concerns Mycobacterium tuberculosis. Nature of the assay: Antimicrobial activity against Mycobacterium tuberculosis LAM 7968/03 harboring thyA Thr202Ala single nucleotide polymorphism grown in 7H9 broth assessed as decrease in bacterial growth at 0.125 to 2 ug/ml by spectrophotometry. It is filed as functional, organism-based. The gist of the method:
as §2

The subject of assay [7] is Mycobacterium tuberculosis. Put plainly: Antimicrobial activity against Mycobacterium tuberculosis Beijing 1934/03 harboring thyA Thr202Ala single nucleotide polymorphism grown in Lowenstein-Jensen medium. The class given is functional. The procedure, abridged:
as §1

Assay [8] deals with Mycobacterium tuberculosis. Nature of the assay: Antimicrobial activity against Mycobacterium tuberculosis LAM 8885/05 harboring thyA Thr202Ala single nucleotide polymorphism grown in Lowenstein-Jensen medium. It is filed as functional. The procedure, abridged:
as §1

The subject of assay [9] is Mycobacterium tuberculosis. Nature of the assay: Antimicrobial activity against Mycobacterium tuberculosis LAM 8885/05 harboring thyA Thr202Ala single nucleotide polymorphism grown in 7H9 broth assessed as decrease in bacterial growth at 0.125 to 2 ug/ml by spectrophotometry. The class given is functional, organism-based. The procedure, abridged: as §2
Assay [10] concerns Mycobacterium tuberculosis. Nature of the assay: Antimicrobial activity against Mycobacterium tuberculosis H37Rv 9679/00 harboring thyA Thr202Ala single nucleotide polymorphism grown in Lowenstein-Jensen medium. It is filed as functional. The procedure, abridged: as §1

≈ marks a conversion by molar mass, not a printed value. Calls of active or inactive are those of the source. No cut-off for these calls is given here.

As for `Nc1ccc(C(=O)O)c(O)c1` [AMINOSALICYLIC ACID], the MIC in assay [1], in [2], in assay [7], in assay [8] and in assay [10] was 0.5 ng/mL (≈ 3.27 nM) throughout. The result in assay [3], in assay [4], in [5], in [6] and in [9] was Active.

What is called MIC is the lowest concentration found to suppress growth. Low values mean inhibition by little substance, high ones a need for much substance.

Values taken from ChEMBL document CHEMBL1671759, “Thr202Ala in thyA is a marker for the Latin American Mediterranean lineage of the Mycobacterium tuberculosis complex rather than para-aminosalicylic acid resistance” (2010).
